This is a sample that favours compounds with a hit; in the whole collection about 1.8% have one here.
PPC-1+TRAIL kill: PPC-1 cancer cell killing with TRAIL present; cell killing (% activity), % at 4 µM or 5 µM; PPC-1 cells + TRAIL, ATPLite viability luminescence; hit rate 0.41% among 220,000; AID 1443;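 active means cell killing above 50% in the first pass at 4 µM, then a duplicate retest at 5 µM averaging 50% or more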;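 further: plate controls were cells with TRAIL plus DMSO for no effect and medium-only wells lacking cells for full effect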
C8 TRAIL sens: caspase-8 TRAIL sensitization | hit rate 1% among 360,000 | AID 624354 | inhibition (viability loss, TRAIL sensitization), % at 10 µM | NB7+C8 cells + TRAIL, ATPlite viability luminescence;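 active means compounds causing at least 50% loss of cell viability in the single-dose screen, relative to plate controls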
STAT3 act-1: STAT3 signaling activation | U3A cells, IL-6 STAT3-luciferase reporter, luminescence; 100% = signal with IL-6 EC80 alone | activation (% of control), % at 5.6 µM | hit rate 0.91% among 190,000;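 active means activation above the screen-wide mean of compound activation plus 3 SD, cut at about 130% in these data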;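 further: 0% = background luminescence of wells with medium and substrate only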
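Material: human STAT1-deficient U3A cells with stable STAT3-luciferase reporter / Probe or stimulus: IL-6 stimulus at 33 ng/mL final / Schedule: 1 h compound pre-exposure, 6 h IL-6 stimulation, 37 °C / Technique: luminescence / Read-out basis: percent of IL-6-only median luminescence / Control set: IL-6-only high control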
STAT3 blocker: inhibitors of IL-6 induced STAT3 signaling; U3A cells, IL-6 STAT3-luciferase reporter, luminescence; host cell line lacks STAT1; inhibition, % at 5.5 µM; hit rate 0.89% among 190,000; AID 862;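 active means inhibition above the mean inhibition across all screened compounds plus 3 SD, cut at about 44% in these data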;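 further: 0% = DMSO only wells and 100% = 100 µM nifuroxazide control wells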
STAT1 inh: STAT1 signaling inhibition; NIH 3T3 STAT1-luciferase reporter, IFN-gamma, luminescence; inhibition, % at 5.5 µM; hit rate 0.35% among 200,000; AID 920;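 active means inhibition above a set limit, the mean inhibition across all tested compounds plus 3 SD, cut at about 34% in these data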;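 further: 0% = IFN-gamma with DMSO and 100% = IFN-gamma with 300 µM nifuroxazide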
STAT3 act-2: STAT3 activation, confirmation assay. U3A STAT3-luciferase reporter, IL-6 potentiation, luminescence; U3A cells lack STAT1; 100 means same as IL-6 alone. shares compounds with STAT3 act-1. potentiation (% of control), % at 5.7 µM. hit rate 64% among 1,200;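 active means percent activation of the STAT3 luciferase reporter above a set limit taken from the earlier primary screen, cut at about 130% in these data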;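 further: 0% = background signal of medium plus substrate and 100% = median of IL-6 with DMSO wells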
NFkB act 2: activates NF-kappaB, counter-screen to STAT3 activators; AID 1309; human cells, NF-kappaB reporter activation; shares compounds with STAT3 act-1; activation (% of control), % at 5.7 µM; hit rate 11% among 1,200; in the data active means activation above about 120%;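 further: reporter induced by TNF-alpha stimulation; 100% = median of stimulated DMSO wells and 0% = no signal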
STAT1 act STAT3c: activates STAT1, counter-screen to STAT3 activators. NIH 3T3 STAT1-luciferase reporter, IFN-gamma, luminescence. shares compounds with STAT3 act-1. hit rate 13% among 1,200. activation (% of control), % at 5.7 µM;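 active means activation above the solvent-only control well mean plus 3 SD, set per screening run, cut at about 120% in these data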;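 further: 100% = IFN-gamma with DMSO median signal so 100% means no change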
* = called active by the depositor; . = no result given.

SMILES | PPC-1+TRAIL kill | C8 TRAIL sens | STAT3 act-1 | STAT3 blocker | STAT1 inh | STAT3 act-2 | NFkB act 2 | STAT1 act STAT3c
Cc1ccc(OCC(=O)Nc2cccc3nsnc23)c(C)c1 | 28 | 2 | 145* | -53 | 5 | 131 | 105 | 94
Cc1cn([C@H]2C[C@H](O)[C@@H](CNC/C=C/c3ccccc3[N+](=O)[O-])O2)c(=O)[nH]c1=O | . | 1 | . | . | . | . | . | .
CCOc1ccc(Nc2nc(C)cc(C)c2C#N)cc1 | -11 | -1 | 140* | -45 | 2 | 126 | 102 | 104
Cc1cc(C(=O)N/N=C/c2c(C)nn(-c3ccccc3)c2C)n[nH]1 | 14 | 12 | . | . | . | . | . | .
CC(=O)n1cc(Nc2ccccc2C(=O)O)c2ccccc21 | 0 | 1 | 156* | -60 | 14 | 162* | 108 | 111
CC(=O)Nc1cccc(-c2csc(Nc3ncccn3)n2)c1 | 40 | . | 89 | 15 | -167 | . | . | .
O=C(CSc1nc2ccccc2[nH]1)N=Nc1c(O)[nH]c2ccccc12 | 20 | -8 | 145* | -51 | -2 | 142* | 108 | 105
CCOC(=O)[C@]12CCC=C1N(Cc1cccc3ccccc13)C(=O)[C@H](CC(=O)NCCCCc1ccccc1)C2 | . | 1 | . | . | . | . | . | .
CC(C)C(NC(=O)c1ccccc1F)C(=O)NCCCn1ccnc1 (stereo not given) | . | -1 | . | . | . | . | . | .
CS(=O)(=O)Cc1ccc(C(=O)NC2CCSc3ccccc32)cc1 (stereo not given) | . | -18 | . | . | . | . | . | .
CCOC(=O)c1cnn(-c2ncnc3sc(C)c(C)c23)c1N | 28 | 12 | 149* | -57 | 6 | 143* | 101 | 104
Cc1ccc(-c2nc(NCCN3CCOCC3)c3ccccc3n2)cc1 | 21 | -26 | 181* | -81 | 2 | 169* | 105 | 98
O=C(NCC1COc2ccccc2O1)c1cccc(S(=O)(=O)NCc2ccccc2)c1 (stereo not given) | . | 18 | . | . | . | . | . | .
COC(=O)c1cc2c(s1)-c1ccccc1CC2 | 15 | -3 | 164* | -64 | -21 | 150* | 112 | 126*
COc1ccc(OCC(=O)Nc2ccc3c(c2)CCC3)cc1 | . | -3 | . | . | . | . | . | .
Cc1ccc(CSc2nc3ccccc3cc2C=O)cc1 | 18 | -20 | 193* | -104 | -1 | 153* | 109 | 102
COc1ccccc1-c1nc(N)n[nH]1 | 13 | -3 | 146* | -44 | -5 | 125 | 101 | 100
CCN(C(=S)Nc1cccnc1)c1cccc2ccccc12 | 26 | -2 | 137* | -34 | 4 | 128 | 101 | 92
CCC(C)c1ccccc1N1CC(C(=O)Nc2ccc(S(=O)(=O)N3CCOCC3)cc2)CC1=O (stereo not given) | . | -8 | . | . | . | . | . | .
COC(=O)NNC(=O)c1ccccc1OC | 28 | -21 | 148* | -60 | -2 | 166* | 114 | 107
O=C(NN=C1CCCCCCC1)c1ccc2ccccc2n1 | 28 | 2 | 154* | -63 | -12 | 140* | 107 | 119
O=C(NCCN1CCOCC1)c1ccncc1 | -16 | -31 | 107 | -4 | -7 | . | . | .
CC(O)(c1ccccc1)c1nc(-c2ccncc2)cs1 (stereo not given) | . | 3 | . | . | . | . | . | .
Cn1c(C(=O)Nc2ccccc2)cc2sccc21 | 18 | 2 | 163* | -79 | -14 | 144* | 123* | 134*
COc1cc(/C=C/c2cc(C(=O)O)c3ccccc3n2)cc(OC)c1O | 35 | -1 | 99 | 9 | -2 | . | . | .
SMILES | PPC-1+TRAIL kill | C8 TRAIL sens | STAT3 act-1 | STAT3 blocker | STAT1 inh | STAT3 act-2 | NFkB act 2 | STAT1 act STAT3c
NNC(=O)c1ccc2ccccc2n1 | 6 | -3 | 144* | -38 | 1 | 141* | 105 | 100
COc1ccccc1-c1nc(SCC(=O)O)n[nH]1 | 33 | -5 | 137* | -40 | -7 | 125 | 107 | 102
CCCCNC(=O)C1c2ccccc2OCC(=O)N1C1CC1 (stereo not given) | . | 10 | . | . | . | . | . | .
COc1ccc(NC(=O)N2CCn3c2nc2ccccc23)cc1 | 28 | -11 | 151* | -59 | -3 | 137* | 105 | 98
CCOC(=O)N1CCC(Nc2c(NCCCOC)c(=O)c2=O)CC1 | 22 | -3 | 92 | 12 | 5 | . | . | .
C[C@H](CO)N1C[C@H](C)[C@@H](CN(C)Cc2ccc3c(c2)OCCN3C)OCc2cnnn2CCCC1=O | . | -4 | . | . | . | . | . | .
CCOC(=O)COc1ccc(S(=O)(=O)N2CCN(C(=O)OCC)CC2)cc1 | -15 | 1 | 100 | 2 | 5 | . | . | .
Cc1ccc(C)c(C(=O)O/N=C(\N)c2ccc(Br)cc2)c1 | -17 | 78* | 155* | -61 | 8 | 150* | 108 | 102
Oc1ccccc1-c1nc(N2CCN(Cc3ccccc3)CC2)c2ccccc2n1 | -2 | 9 | 146* | -52 | 2 | 141* | 104 | 101
C=C(C)CSc1nc2ncccc2[nH]1 | 0 | -8 | 101 | 3 | -5 | . | . | .
CC1CCCCN1C(=O)COC(=O)C1CCN(S(=O)(=O)c2c(Cl)cccc2Cl)CC1 (stereo not given) | . | 3 | . | . | . | . | . | .
CCCn1c(NC(=O)c2ccc(C)cc2)nc2ccccc21 | 0 | 12 | 104 | 0 | -15 | . | . | .
CCN(CC)S(=O)(=O)c1ccc(-c2nnc3sc4cccc(C)c4n23)cc1 | -4 | 7 | 148* | -54 | 4 | 160* | 110 | 107
CC(NC(=O)c1ccc(Cl)c(Cl)c1)c1ccc(-c2ccccc2)cc1 (stereo not given) | 16 | -4 | . | . | . | . | . | .
O=C(c1cc(C2CC2)nn1-c1ccccc1)N1CCN(Cc2c(F)cccc2Cl)CC1 | . | -2 | . | . | . | . | . | .
Cc1ccc(NC(=O)COC(=O)c2cccc(S(=O)(=O)N3CCCCCC3)c2)cc1 | . | -5 | . | . | . | . | . | .
Cc1ccc(S(=O)(=O)c2c(C)nn(C(C)(C)C)c2OC(=O)c2cccs2)cc1 | 7 | -11 | 137* | -43 | -24 | 126 | 98 | 105
CC(=O)n1cc(C2C(=O)CCCC2=O)c2ccccc21 | 8 | -10 | 140* | -42 | 3 | 118 | 100 | 97
COc1ccc(C2C(C(=O)N3CC(C)CC(C)C3)c3ccccc3C(=O)N2C)cc1 (stereo not given) | 0 | 28 | 94 | 12 | -6 | . | . | .
COc1ccc(-c2cc(C(F)(F)F)nc(S(C)(=O)=O)n2)cc1 | -33 | -9 | 96 | 2 | 30 | . | . | .
CC(C)Cn1c(N)c(C(=O)CSc2ncccn2)c(=O)n(C)c1=O | . | 1 | . | . | . | . | . | .
Cn1c(-[n+]2c(-c3ccccc3)cc(-c3ccccc3)cc2-c2ccccc2)nc2c([N+](=O)[O-])cccc21 | 10 | 6 | 151* | -53 | 11 | 147* | 104 | 98
CCCCC(=O)Nc1ccc(C(N)=O)cc1 | 22 | -9 | 102 | 2 | 1 | . | . | .
CCOC(=O)C1CCN(c2ccc(-c3cccs3)nn2)CC1 | . | 40 | . | . | . | . | . | .

Bioassay records (PubChem)
